pIC50: −log10 of the molar value. Converted amounts (≈) assume the structure as drawn.
Legend:
[1] = test system: Plasmodium yoelii; experiment: Antimalarial activity against Plasmodium yoelii infected in erythrocytes assessed as inhibition of beta-hematin formation after 16 hrs by BHIA assay; type: functional, cell-free
Procedure, shortened: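 Plasma from infected animal blood at 50% parasitemia (cardiac puncture into 2.0% citrate, spun 5000 rpm, 10 min, 4 °C). Reaction in 1.0 mL: 100 mM sodium acetate pH 5.1, hemin as substrate, plasma, 1–20 µg compound; controls without compound. Triplicate, 37 °C, 16 h, rotary shaker. Pellet washed, dissolved in 2 N NaOH, absorbance 400 nm; IC50 by nonlinear regression of dose-response.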

[2] = test system: Plasmodium falciparum; experiment: Antimalarial activity against Plasmodium falciparum K1 assessed as parasite growth inhibition after 72 hrs by MSF assay; type: functional, organism-based; details: K1, 72 h
Procedure, shortened: (§1)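 P. falciparum cultures in RPMI-1640-FBS; DMSO stock 5 mg/ml diluted in medium, duplicate wells; 1.0% parasitized cell suspension at 0.8% parasitemia. Incubated 37 °C, 5% CO2 air mixture, 72 h. Lysis buffer with 2× SYBR Green I added, 1 h at 37 °C. Fluorescence read at 485 ± 20 nm excitation / 530 ± 20 nm emission; IC50 by logit regression.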

[3] = test system: Plasmodium falciparum; experiment: Antimalarial activity against Plasmodium falciparum 3D7 assessed as parasite growth inhibition after 72 hrs by MSF assay; type: functional, organism-based; details: 3D7, 72 h; procedure, shortened: as §1
[4] = Selectivity index, ratio of CC50 for african green monkey Vero cells to IC50 for Plasmodium falciparum K1; type: functional
[5] = Cytotoxicity against mouse bone marrow derived macrophage assessed as growth inhibition after 48 hrs by MTS assay; type: cell-based
Procedure, shortened: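 Macrophages washed, plated at 10^5 cells per well in supplemented DMEM, 37 °C, 5% CO2, medium changed every 3rd day, used after 5 days. Compounds added in antibiotic-free, FBS-supplemented DMEM for 48 h at 37 °C, 5% CO2. MTS added for 2 h, absorbance 490 nm; DMSO wells taken as 100% survival.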

[6] = test system: Vero; experiment: Cytotoxicity against african green monkey Vero cells assessed as growth inhibition after 24 hrs by MTS assay; type: cell-based; details: Chlorocebus sabaeus
Procedure, shortened: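 Vero cells plated at 20,000 per well in MEM with antibiotics + 10% FBS, allowed to adhere overnight at 37 °C, 5% CO2. Compound dilutions added in MEM + 10% FBS; known toxic compound positive control, DMSO negative control. After 24 h, MTS added, 2 h at 37 °C, absorbance 490 nm; DMSO wells taken as 100% survival.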

[7] = test system: Mycobacterium tuberculosis; experiment: Antitubercular activity Mycobacterium tuberculosis H37Rv assessed as growth inhibition after 4 weeks; type: functional; details: 672 h
Procedure, shortened: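 M. tuberculosis H37Rv from Lowenstein-Jensen culture, harvested in N-saline with 0.05% Tween-80 and made single-cell with glass beads. Working inoculum 2 × 10⁷ cfu/mL spread on drug-containing slanted solid medium. Incubated 37 °C for 4 weeks, watching for colonies. Drug-free tubes as control, isoniazid as reference. MIC taken as the lowest concentration giving complete growth inhibition at this inoculum.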

CCN(CC)CCCC(C)Nc1ccnc2cc(Cl)ccc12 (stereo not drawn) [CHLOROQUINE]
IC50 [1]: 4.3 µg/mL (≈ 13.4 µM)

CCc1ccc(/C=C2\SC(=S)N(CCCCNc3ccnc4cc(Cl)ccc34)C2=O)cc1
IC50 [1]: 6.21 µg/mL (≈ 12.9 µM) | pIC50 [2]: 6.84 | pIC50 [3]: 7.26 | Ratio CC50/IC50 [4]: 102.86

O=C1/C(=C/c2ccc([N+](=O)[O-])cc2)SC(=S)N1CCCCNc1ccnc2cc(Cl)ccc12
IC50 [1]: 17.3 µg/mL (≈ 34.7 µM) | pIC50 [2]: 7.05 | pIC50 [3]: 7.40 | Ratio CC50/IC50 [4]: 3720.88

O=C1/C(=C/c2cccc([N+](=O)[O-])c2)SC(=S)N1CCCNc1ccnc2cc(Cl)ccc12
IC50 [1]: 3.93 µg/mL (≈ 8.1 µM) | pIC50 [2]: 7.30 | pIC50 [3]: 7.02 | Ratio CC50/IC50 [4]: 106.4

O=C1/C(=C/c2ccc([N+](=O)[O-])cc2)SC(=S)N1CCNc1ccnc2cc(Cl)ccc12
IC50 [1]: 12.8 µg/mL (≈ 27.1 µM) | pIC50 [2]: 6.08 | pIC50 [3]: 6.06 | Ratio CC50/IC50 [4]: 56.19

O=C1CSC(=S)N1CCCNc1ccnc2cc(Cl)ccc12
IC50 [1]: 8.16 µg/mL (≈ 23.2 µM) | pIC50 [2]: 7.35 | pIC50 [3]: 6.70 | Ratio CC50/IC50 [4]: 88.3

O=C1/C(=C/c2ccco2)SC(=S)N1CCCCNc1ccnc2cc(Cl)ccc12
pIC50 [5]: 4.15 | pIC50 [6]: < 4.00 | MIC [7]: 6.25 µM (≈ 2.77 µg/mL) | IC50 [1]: 2.78 µg/mL (≈ 6.26 µM) | pIC50 [2]: 6.82 | pIC50 [3]: 7.46 | Ratio CC50/IC50 [4]: 92.72

CN(C)c1ccc(/C=C2\SC(=S)N(CCCCNc3ccnc4cc(Cl)ccc34)C2=O)cc1
IC50 [1]: 4.23 µg/mL (≈ 8.51 µM) | pIC50 [2]: 7.26 | pIC50 [3]: 7.51 | Ratio CC50/IC50 [4]: 422.41

CN(C)c1ccc(/C=C2\SC(=S)N(CCCNc3ccnc4cc(Cl)ccc34)C2=O)cc1
IC50 [1]: 6.35 µg/mL (≈ 13.1 µM) | pIC50 [2]: 7.18 | pIC50 [3]: 7.31 | Ratio CC50/IC50 [4]: 4195.05

O=C1/C(=C/c2ccc(Cl)cc2)SC(=S)N1CCCNc1ccnc2cc(Cl)ccc12
IC50 [1]: 3.26 µg/mL (≈ 6.87 µM) | pIC50 [2]: 7.03 | pIC50 [3]: 7.12 | Ratio CC50/IC50 [4]: 442.83

NNC(=O)c1ccncc1 [ISONIAZID]
pIC50 [5]: < 4.00 | pIC50 [6]: < 4.00 | MIC [7]: 0.217 µM (≈ 0.0298 µg/mL)

COc1ccc(/C=C2\SC(=S)N(CCCCNc3ccnc4cc(Cl)ccc34)C2=O)c2ccccc12
pIC50 [5]: < 4.00 | pIC50 [6]: < 4.00 | MIC [7]: 6.25 µM (≈ 3.34 µg/mL) | IC50 [1]: 4.05 µg/mL (≈ 7.58 µM) | pIC50 [2]: 6.55 | pIC50 [3]: 6.55 | Ratio CC50/IC50 [4]: 356.27

COc1ccc(/C=C2\SC(=S)N(CCCNc3ccnc4cc(Cl)ccc34)C2=O)c2ccccc12
IC50 [1]: 2.65 µg/mL (≈ 5.1 µM) | pIC50 [2]: 7.23 | pIC50 [3]: 7.04 | Ratio CC50/IC50 [4]: 64.55

O=C1/C(=C/c2ccc(F)cc2)SC(=S)N1CCCNc1ccnc2cc(Cl)ccc12
IC50 [1]: 4.3 µg/mL (≈ 9.39 µM) | pIC50 [2]: 7.88 | pIC50 [3]: 7.03 | Ratio CC50/IC50 [4]: 2083.58

O=C1CSC(=S)N1CCNc1ccnc2cc(Cl)ccc12
IC50 [1]: 4.9 µg/mL (≈ 14.5 µM) | pIC50 [2]: 7.10 | pIC50 [3]: 6.74 | Ratio CC50/IC50 [4]: 112.54

O=C1/C(=C/c2ccccc2)SC(=S)N1CCCCNc1ccnc2cc(Cl)ccc12
IC50 [1]: 4.03 µg/mL (≈ 8.88 µM) | pIC50 [2]: 6.82 | pIC50 [3]: 7.36 | Ratio CC50/IC50 [4]: 113.53

O=C1CSC(=S)N1CCCCNc1ccnc2cc(Cl)ccc12
MIC [7]: 12.5 µM (≈ 4.57 µg/mL) | IC50 [1]: 6.21 µg/mL (≈ 17 µM) | pIC50 [2]: 7.24 | pIC50 [3]: 6.62 | Ratio CC50/IC50 [4]: 75.44

COc1cc(/C=C2\SC(=S)N(CCNc3ccnc4cc(Cl)ccc34)C2=O)cc(OC)c1OC
IC50 [1]: 7.31 µg/mL (≈ 14.2 µM) | pIC50 [2]: 7.23 | pIC50 [3]: 7.46 | Ratio CC50/IC50 [4]: 88.79

O=C1/C(=C/c2ccncc2)SC(=S)N1CCCCNc1ccnc2cc(Cl)ccc12
IC50 [1]: 6.3 µg/mL (≈ 13.8 µM) | pIC50 [2]: 6.51 | pIC50 [3]: 7.03 | Ratio CC50/IC50 [4]: 60.39

CCc1ccc(/C=C2\SC(=S)N(CCNc3ccnc4cc(Cl)ccc34)C2=O)cc1
IC50 [1]: 6.73 µg/mL (≈ 14.8 µM) | pIC50 [2]: 7.02 | pIC50 [3]: 7.37 | Ratio CC50/IC50 [4]: 17.51

O=C1/C(=C/c2ccccc2[N+](=O)[O-])SC(=S)N1CCCNc1ccnc2cc(Cl)ccc12
pIC50 [5]: 4.15 | pIC50 [6]: < 4.00 | MIC [7]: 6.25 µM (≈ 3.03 µg/mL) | IC50 [1]: 3.3 µg/mL (≈ 6.8 µM) | pIC50 [2]: 7.08 | pIC50 [3]: 7.42 | Ratio CC50/IC50 [4]: 639.19

O=C1/C(=C/c2ccccn2)SC(=S)N1CCNc1ccnc2cc(Cl)ccc12
IC50 [1]: 16.5 µg/mL (≈ 38.6 µM) | pIC50 [2]: < 5.96 | pIC50 [3]: < 5.93

O=C1/C(=C/c2ccc([N+](=O)[O-])cc2)SC(=S)N1CCCNc1ccnc2cc(Cl)ccc12
IC50 [1]: 3.23 µg/mL (≈ 6.66 µM) | pIC50 [2]: 7.34 | pIC50 [3]: 7.63 | Ratio CC50/IC50 [4]: 180.38

O=C1/C(=C/c2ccccc2)SC(=S)N1CCNc1ccnc2cc(Cl)ccc12
IC50 [1]: 8.21 µg/mL (≈ 19.3 µM) | pIC50 [2]: 6.98 | pIC50 [3]: 7.23 | Ratio CC50/IC50 [4]: 29.16

COc1cc(/C=C2\SC(=S)N(CCCNc3ccnc4cc(Cl)ccc34)C2=O)cc(OC)c1OC
IC50 [1]: 3.33 µg/mL (≈ 6.28 µM) | pIC50 [2]: 7.37 | pIC50 [3]: 7.25 | Ratio CC50/IC50 [4]: 193.92

CO[C@H]1/C=C/O[C@@]2(C)Oc3c(C)c(O)c4c(O)c(c(/C=N/N5CCN(C)CC5)c(O)c4c3C2=O)NC(=O)/C(C)=C\C=C\[C@H](C)[C@H](O)[C@@H](C)[C@@H](O)[C@@H](C)[C@H](OC(C)=O)[C@@H]1C [RIFAMPIN]
pIC50 [5]: < 4.00 | pIC50 [6]: < 4.00 | MIC [7]: 0.243 µM (≈ 0.2 µg/mL)

COc1cc(/C=C2\SC(=S)N(CCCCNc3ccnc4cc(Cl)ccc34)C2=O)cc(OC)c1OC
MIC [7]: 12.5 µM (≈ 6.8 µg/mL) | IC50 [1]: 3.93 µg/mL (≈ 7.22 µM) | pIC50 [2]: 7.15 | pIC50 [3]: 7.37 | Ratio CC50/IC50 [4]: 110.08
